Measurements taken from ChEMBL document CHEMBL2390820, “3-Biphenylimidazo[1,2-a]pyridines or [1,2-b]pyridazines and analogues, novel Flaviviridae inhibitors” (Eur J Med Chem, 2013).
In brackets after ≈: the same amount, converted by molar mass.

Legend:
[1] = Selectivity index, ratio of CC50 for Huh5-2 cells to EC50 for HCV genotype 1b infected in Huh5-2 cells; design: species or system Huh-5-2
Summary of the method: (§1)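 Selectivity index is the ratio of CC50 from the 3-day MTS/PMS proliferation assay to EC50 in the same cell line. For Huh 5-2 the EC50 is from the luciferase replicon assay; for MDBK it is from the MTS CPE assay.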

Hepatitis C virus = assay: Antiviral activity against HCV genotype 1b infected in Huh5-2 cells assessed as inhibition of viral replication after 4 days by luciferase reporter gene assay; type: functional, organism-based, Hepacivirus hominis, Huh-5-2; conditions: for EC50: Hepatitis C virus, genotype 1b, Huh-5-2, 96 h
Summary of the method: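 Huh 5-2 cells carrying the HCV subgenomic luciferase replicon were seeded at 5 × 10³/well with compound and incubated 4 days at 37 °C. Medium was removed and luciferase activity quantified. EC50 is the minimum concentration reducing replicon-driven luciferase signal by 50%.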

[2] = Cytotoxicity against human Huh5-2 cells assessed as growth inhibition after 3 days by MTS assay; type: cell-based, Huh-5-2
Summary of the method: (§2)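 MDBK or Huh 5-2 cells were seeded at 5 × 10³/well in MEM-FCS, with serial compound dilutions added 24 h later. Cells proliferated 3 days at 37 °C, then metabolic activity was read by MTS/PMS. CC50 is the concentration inhibiting proliferation of exponentially growing cells by 50%, by linear interpolation.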

[3] = Selectivity index, ratio of CC50 for MDBK cells to EC50 for BVDV NADL infected in MDBK cells; summary of the method: as §1
[4] = Cytotoxicity against MDBK cells assessed as growth inhibition after 3 days by MTS assay; type: cell-based, Bos taurus; conditions: cattle; summary of the method: as §2
[5] = Antiviral activity against BVDV NADL infected in MDBK cells assessed as inhibition of virus-induced cytopathic effect formation after 5 days by MTS assay; type: functional, cell-based, Bovine viral diarrhea virus 1-NADL; conditions: Bovine viral diarrhea virus isolates and strains, 120 h
Summary of the method: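 MDBK cells were seeded at 5 × 10³/well in MEM-FCS and held 24 h at 37 °C, 5% CO₂. Medium was replaced with 5-fold serial compound dilutions, then BVDV inoculum was added at MOI 2. CPE was read by MTS as OD at 490 nm. EC50 is the concentration giving 50% protection against virus-induced CPE, by linear interpolation.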

Compound | Ratio CC50/EC50 [1] | EC50 (Hepatitis C virus) [µg/mL] | CC50 at 72 h [2] [µg/mL] | Ratio CC50/EC50 [3] | CC50 at 72 h [4] [µg/mL] | EC50 [5] [µg/mL] | inhibition (INH) (Hepatitis C virus) [%]
Fc1ccc(-c2nc3ccccn3c2-c2cccc(-c3ccncc3)c2)cc1 | 2.3 | 20.2 (≈ 55.3 µM) | 45.5 (≈ 125 µM) | 7.1 | 7 (≈ 19.2 µM) | 0.98 (≈ 2.68 µM) | –
CC(C)(C)c1nc2ccc(-c3ccsc3)nn2c1-c1cccc(-c2ccco2)c1 | 4.8 | 8.6 (≈ 21.5 µM) | 41.3 (≈ 103 µM) | – | > 100 | > 100 | –
Fc1ccc(-c2nc3ccccn3c2-c2cccc(-c3ccsc3)c2)cc1 | 5.1 | 11.1 (≈ 30 µM) | 56.7 (≈ 153 µM) | 3 | 7 (≈ 18.9 µM) | 2.3 (≈ 6.21 µM) | –
Fc1ccc(-c2nc3ccc(-c4ccsc4)nn3c2-c2ccc(-c3ccccc3)cc2)cc1 | >1 | > 112 | > 112 | >1 | > 50 | > 50 | –
COc1ccccc1-c1nc2ccc(-c3ccsc3)nn2c1-c1cccc(-c2ccco2)c1 | 3.6 | 15.1 (≈ 33.6 µM) | 54.3 (≈ 121 µM) | – | – | – | –
COc1ccccc1-c1nc2ccc(-c3ccsc3)nn2c1-c1cccc(-c2ccc(O)cc2)c1 | 9.2 | 2.4 (≈ 5.05 µM) | 22.1 (≈ 46.5 µM) | – | > 100 | > 100 | –
Fc1ccc(-c2nc3ccc(-c4ccsc4)nn3c2-c2cccc(-c3ccccc3)c2)cc1 | 1.2 | 11.2 (≈ 25 µM) | 13.4 (≈ 29.9 µM) | 8 | 13 (≈ 29 µM) | 1.7 (≈ 3.8 µM) | –
CCOC(=O)c1nc2ccc(-c3ccsc3)cn2c1-c1cccc(-c2ccccc2)c1 | >2.2 | 53.1 (≈ 125 µM) | > 118 | – | 67.7 (≈ 159 µM) | > 67.7 | –
COc1ccc(-c2nc3ccc(-c4ccsc4)cn3c2-c2cccc(-c3ccccc3)c2)cc1 | >1.9 | 56.8 (≈ 124 µM) | > 109 | >4.4 | > 100 | 22.7 (≈ 49.5 µM) | –
c1ccc(-c2cccc(-c3cnc4ccc(-c5ccsc5)cn34)c2)cc1 | >1.6 | 89.5 (≈ 254 µM) | > 142 | >1 | > 100 | > 100 | –
Fc1ccc(-c2nc3ccccn3c2-c2cccc(-c3cc4ccccc4o3)c2)cc1 | 2 | 28 (≈ 69.2 µM) | 54.9 (≈ 136 µM) | – | – | – | –
CC(C)(C)c1nc2ccc(-c3ccsc3)nn2c1-c1cccc(-c2ccoc2)c1 | 6.3 | 8.7 (≈ 21.8 µM) | 55.1 (≈ 138 µM) | 2.7 | 4.5 (≈ 11.3 µM) | 1.7 (≈ 4.26 µM) | –
CC(C)(C)c1nc2ccc(-c3ccsc3)nn2c1-c1cccc(-c2ccccc2O)c1 | 2.5 | 30.1 (≈ 70.7 µM) | 75.3 (≈ 177 µM) | – | > 100 | > 100 | –
COc1ccccc1-c1nc2ccccn2c1-c1cccc(-c2ccccc2O)c1 | 2 | 48.9 (≈ 125 µM) | 95.8 (≈ 244 µM) | 1.9 | 14.4 (≈ 36.7 µM) | 7.55 (≈ 19.2 µM) | –
Fc1ccc(-c2nc3ccc(N4CCOCC4)cn3c2-c2cccc(-c3ccccc3)c2)cc1 | 1.7 | 6.7 (≈ 14.9 µM) | 11.1 (≈ 24.7 µM) | >1 | > 50 | > 50 | –
Fc1ccc(-c2nc3ccccn3c2-c2cccc(-c3ccco3)c2)cc1 | 1.9 | 12.8 (≈ 36.1 µM) | 24.7 (≈ 69.7 µM) | – | – | – | –
COc1cccc(-c2nc3ccc(-c4ccsc4)cn3c2-c2cccc(-c3ccccc3)c2)c1 | 1.6 | 52.4 (≈ 114 µM) | 85.2 (≈ 186 µM) | >6.7 | > 100 | 15 (≈ 32.7 µM) | –
COc1cccc(-c2cccc(-c3c(-c4ccc(F)cc4)nc4ccccn34)c2)c1 | 11.8 | 4.3 (≈ 10.9 µM) | 50.2 (≈ 127 µM) | 3.7 | 11.5 (≈ 29.2 µM) | 3.1 (≈ 7.86 µM) | –
COc1ccccc1-c1nc2ccccn2c1-c1cccc(-c2cccc(O)c2)c1 | 11.4 | 3.5 (≈ 8.92 µM) | 40.3 (≈ 103 µM) | – | – | – | –
COc1ccccc1-c1nc2ccc(-c3ccsc3)nn2c1-c1cccc(-c2cccc(O)c2)c1 | 20.8 | 3.8 (≈ 7.99 µM) | 78.5 (≈ 165 µM) | – | > 100 | > 100 | –
Fc1ccc(-c2nc3ccc(N4CCOCC4)nn3c2-c2cccc(-c3ccccc3)c2)cc1 | – | – | 11.1 (≈ 24.6 µM) | 3 | 12 (≈ 26.6 µM) | 4 (≈ 8.88 µM) | –

Compound | Ratio CC50/EC50 [1] | EC50 (Hepatitis C virus) [µg/mL] | CC50 at 72 h [2] [µg/mL] | Ratio CC50/EC50 [3] | CC50 at 72 h [4] [µg/mL] | EC50 [5] [µg/mL] | inhibition (INH) (Hepatitis C virus) [%]
c1ccc(-c2cccc(-c3c(-c4ccsc4)nc4ccc(-c5ccsc5)cn34)c2)cc1 | >1.8 | 64.5 (≈ 148 µM) | > 115 | >15.2 | > 100 | 6.6 (≈ 15.2 µM) | –
COc1ccccc1-c1cccc(-c2c(-c3ccc(F)cc3)nc3ccccn23)c1 | 2.8 | 10.7 (≈ 27.1 µM) | 29.7 (≈ 75.3 µM) | 3.2 | 8.5 (≈ 21.5 µM) | 2.7 (≈ 6.84 µM) | –
CN1CCN(c2ccc3nc(-c4ccc(F)cc4)c(-c4ccc(-c5ccccc5)cc4)n3n2)CC1 | – | – | 45.3 (≈ 97.7 µM) | >1 | > 50 | > 50 | –
Fc1ccc(-c2nc3ccc(N4CCOCC4)nn3c2-c2ccc(-c3ccccc3)cc2)cc1 | – | – | 33.3 (≈ 73.9 µM) | >1 | > 50 | > 50 | –
Fc1ccc(-c2nc3ccccn3c2-c2cccc(-c3ccccc3)c2)cc1 | 1.7 | 34.9 (≈ 95.8 µM) | 60.4 (≈ 166 µM) | – | – | – | –
COc1ccccc1-c1nc2ccccn2c1-c1cccc(-c2ccc(O)cc2)c1 | 2.3 | 18.8 (≈ 47.9 µM) | 43.8 (≈ 112 µM) | >5.6 | > 100 | 17.7 (≈ 45.1 µM) | –
Fc1ccc(-c2nc3ccc(-c4ccccc4)cn3c2-c2ccc(-c3ccccc3)cc2)cc1 | 2.5 | 4.5 (≈ 10.2 µM) | 11.4 (≈ 25.9 µM) | – | 30 (≈ 68.1 µM) | > 30 | –
Fc1ccc(-c2nc3ccc(-c4ccccc4)nn3c2-c2ccc(-c3ccccc3)cc2)cc1 | – | – | 45.3 (≈ 103 µM) | >1 | > 50 | > 50 | –
COc1ccccc1-c1nc2ccc(-c3ccsc3)nn2c1-c1cccc(-c2ccccc2O)c1 | >43 | 4.8 (≈ 10.1 µM) | > 205 | 12 | 16.2 (≈ 34.1 µM) | 1.36 (≈ 2.86 µM) | 60
COc1ccc(-c2cccc(-c3c(-c4ccc(F)cc4)nc4ccccn34)c2)cc1 | 21.3 | 1.63 (≈ 4.13 µM) | 34.8 (≈ 88.2 µM) | >36 | > 100 | 2.8 (≈ 7.1 µM) | –
CC(C)(C)c1nc2ccc(-c3ccsc3)cn2c1-c1cccc(-c2ccccc2)c1 | >2.4 | 42.5 (≈ 104 µM) | > 123 | >1.6 | > 100 | 62.6 (≈ 153 µM) | –
CN1CCN(c2cccc(-c3c(-c4ccc(F)cc4)nc4ccccn34)c2)CC1 | 2.8 | 21.8 (≈ 56.4 µM) | 60.1 (≈ 156 µM) | – | – | – | –
Oc1ccc(-c2cccc(-c3c(-c4ccc(F)cc4)nc4ccccn34)c2)cc1 | 5.1 | 13.5 (≈ 35.5 µM) | 69.5 (≈ 183 µM) | – | – | – | –
CC(C)(C)c1nc2ccc(-c3ccsc3)nn2c1-c1cccc(-c2ccccc2)c1 | 2.8 | 22.7 (≈ 55.4 µM) | 63.2 (≈ 154 µM) | >2.6 | > 100 | 37.9 (≈ 92.5 µM) | –
COc1ccccc1-c1nc2ccc(-c3ccsc3)nn2c1-c1cccc(-c2ccccc2)c1 | 6.6 | 14.7 (≈ 32 µM) | 97.4 (≈ 212 µM) | 3.1 | 10.4 (≈ 22.6 µM) | 3.4 (≈ 7.4 µM) | –
Fc1ccc(-c2nc3ccc(-c4ccccc4)cn3c2-c2cccc(-c3ccccc3)c2)cc1 | 1.09 | 52.2 (≈ 118 µM) | 56.8 (≈ 129 µM) | >4 | > 50 | 12 (≈ 27.2 µM) | –
COc1ccccc1-c1nc2ccc(-c3ccsc3)nn2c1-c1cccc(-c2ccoc2)c1 | 1.4 | 11.1 (≈ 24.7 µM) | 15.7 (≈ 34.9 µM) | – | > 100 | > 100 | –
Fc1ccc(-c2nc3ccccn3c2-c2cccc(-c3ccc(Cl)cc3)c2)cc1 | 9.7 | 5.9 (≈ 14.8 µM) | 57.5 (≈ 144 µM) | 4.3 | 12.7 (≈ 31.8 µM) | 3 (≈ 7.52 µM) | –
Fc1ccc(-c2nc3ccc(N4CCOCC4)cn3c2-c2ccc(-c3ccccc3)cc2)cc1 | 2.3 | 6.7 (≈ 14.9 µM) | 15.6 (≈ 34.7 µM) | >1 | > 50 | > 50 | –
Fc1ccc(-c2nc3ccccn3c2-c2ccc(-c3ccccc3)cc2)cc1 | – | 2.64 (≈ 7.24 µM) | 36 (≈ 98.8 µM) | – | – | – | –
